From BindingDB's records for doi:10.1021/jm0600794 (University of Innsbruck, 2006)

Biological target: T1, Glucocorticoid receptor (Homo sapiens, UniProt P04150)
T1 sequence (P04150 whole entry): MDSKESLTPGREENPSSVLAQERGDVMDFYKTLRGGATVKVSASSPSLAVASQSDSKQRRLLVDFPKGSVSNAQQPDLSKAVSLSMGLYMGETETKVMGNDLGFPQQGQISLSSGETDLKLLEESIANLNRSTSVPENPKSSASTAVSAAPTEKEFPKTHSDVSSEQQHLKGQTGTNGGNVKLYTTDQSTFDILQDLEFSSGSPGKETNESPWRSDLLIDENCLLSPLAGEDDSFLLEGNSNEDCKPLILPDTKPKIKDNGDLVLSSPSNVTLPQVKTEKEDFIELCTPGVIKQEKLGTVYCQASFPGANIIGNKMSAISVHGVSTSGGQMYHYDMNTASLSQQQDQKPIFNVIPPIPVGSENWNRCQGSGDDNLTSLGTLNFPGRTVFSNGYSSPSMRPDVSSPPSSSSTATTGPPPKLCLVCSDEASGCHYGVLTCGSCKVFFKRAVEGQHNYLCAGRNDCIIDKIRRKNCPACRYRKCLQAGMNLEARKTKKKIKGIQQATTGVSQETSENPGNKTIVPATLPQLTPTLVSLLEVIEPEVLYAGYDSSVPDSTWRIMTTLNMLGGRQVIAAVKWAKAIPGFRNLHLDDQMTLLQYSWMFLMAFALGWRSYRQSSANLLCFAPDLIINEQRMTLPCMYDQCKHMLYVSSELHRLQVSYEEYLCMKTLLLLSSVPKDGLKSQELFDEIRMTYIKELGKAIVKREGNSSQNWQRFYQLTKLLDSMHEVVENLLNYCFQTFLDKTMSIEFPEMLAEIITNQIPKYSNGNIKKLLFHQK
Test: Inhibition of GR-mediated transactivation of galactosidase reporter gene in HEK293 cells expressing 11betaHSD1
In short: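 HEK-293 cells transfected with pMMTV-LacZ, pCMV-LUC, GR, 11β-HSD1 and H6PDH plasmids. After 6 h, washed into steroid-free medium, then 24 h with 250 nM cortisone and graded inhibitor. β-Galactosidase normalized to luciferase, as % of steroid-only control. IC50 from four independent experiments, means ± SD.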

Compound `CC(=O)OC1CC[C@]2(C)C3=C(C(=O)C[C@H]2C1(C)C)[C@]1(C)CCC(C(C)CCC(=O)O)[C@@]1(C)CC3=O` (stereo partly drawn) [4-((5R,10S,13R,14R)-3-acetoxy-4,4,10,13,14-pentamethyl-7,11-dioxo-2,3,4,5,6,7,10,11,12,13,14,15,16,17-tetradecahydro-1H-cyclopenta[a]phenanthren-17-yl)pentanoic acid] has an IC50 of 2090 nM.
